Reference: PubChem BioAssay AID463170 (The Scripps Research Institute Molecular Screening Center, 2010)
Activity calls are given as the source filed them.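 The calls were made as follows: active = fold change of 10 or more over vehicle in p21 reporter light; inactive = fold change below 10.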

Biological target: Cyclin-dependent kinase inhibitor 1 (Homo sapiens) (UniProt P38936)
Assay: p21-luciferase fusion stabilization in HeLa – cell-based, luminescence, powder samples, selectivity assay for Wee1 degradation inhibitor project, late-stage follow-up (AID 463170)
Settings: at 0.1 µM, active compounds read high
Method in brief: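 Material: HeLa cells transiently expressing a p21-luciferase fusion reporter. Evaluation: average fold change in luminescence relative to DMSO vehicle. Detection: luminescence of p21-luciferase. Doses: single nominal compound dose of 0.1 µM. Schedule: compound exposure of 20 h at 37 °C.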

Sequence of Cyclin-dependent kinase inhibitor 1 (Homo sapiens) (P38936 whole entry, looked up, the tested form may be a part): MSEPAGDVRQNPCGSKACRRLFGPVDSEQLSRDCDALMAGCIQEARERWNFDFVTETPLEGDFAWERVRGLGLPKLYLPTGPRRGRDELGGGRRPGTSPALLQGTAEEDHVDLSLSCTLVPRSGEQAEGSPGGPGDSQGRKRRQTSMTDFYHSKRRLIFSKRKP

| fold change | Compound |
| --- | --- |
| 3.41 (inactive) | O=[N+]([O-])c1cccc2[nH]c(CNc3nc(N4CCOCC4)nc4c3ncn4-c3ccsc3)nc12 |
| 2.23 (inactive) | c1ccc2[nH]c(CNc3nc(N4CCOCC4)nc4c3ncn4-c3ccsc3)nc2c1 |
